# Screening data deposited in PubChem BioAssay by several laboratories.
# MLLE-PAM2 inh: inhibitors of microRNA-mediated deadenylation, human PABP1 MLLE binding. P11940. GST-MLLE / FITC-PAM2 fluorescence polarization. inhibition, % at 20 µM. hit rate 0.36% among 360,000. AID 588489; in the data active = inhibition above about 35%, passing the limit was not always enough;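 also: plate controls were DMSO wells with GST-MLLE for no effect and wells lacking GST-MLLE protein for full effect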
# IMP-1 inh-1: inhibitors of Pseudomonas aeruginosa IMP-1 metallo-beta-lactamase; AID 1556; inhibition, % at 5.6 µM; hit rate 0.45% among 290,000; purified IMP-1, nitrocefin hydrolysis, epi-absorbance fluorescence;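 active = inhibition above the mean plus 3 SD of all compounds in the same screening run, cut at about 4.5% in these data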;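 also: 0% = IMP-1 with DMSO and 100% = DMSO wells lacking enzyme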
#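 System: Purified recombinant IMP-1 metallo-beta-lactamase enzyme | Measured by: Fluorescence quenching readout, ex 480/em 530 nm | Replication: Singlicate | Incubation: 15 min preincubation plus 25 min reaction at 25 °C | Evaluation: Percent inhibition from optical density relative to buffer-blank wells | Benchmarks: DMSO with and without IMP-1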
# PABP polyA inh: blocks human PABP binding to poly(A) RNA | P11940 | fluorescence polarization | calls only at 35 µM | hit rate 1% among 290,000 | AID 2014;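 also: calls also rest on retests at 20 µM and on dose response follow-up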
# eIF4H inh: inhibitors of RNA binding by human eIF4H | inhibition, % at 35 µM | eIF4H fluorescence polarization binding assay | Q15056 | AID 2012 | hit rate 0.94% among 290,000;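 also: calls also rest on retests at 20 µM and on dose response follow-up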
# VIM-2 inhibitor: inhibitors of Pseudomonas aeruginosa VIM-2 metallo-beta-lactamase. purified VIM-2, nitrocefin hydrolysis, epi-absorbance fluorescence. hit rate 0.89% among 290,000. inhibition, % at 5.6 µM;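 active = inhibition above the mean of all tested compounds plus 3 SD, cutoff set per screening run, cut at about 7.5% in these data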;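 also: red hydrolysis product quenches plate fluorescence so inhibitors raise well fluorescence; 0% = enzyme with DMSO and 100% = DMSO without enzyme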
# IMP-1 inh-2: selectivity counter-screen for VIM-2 inhibitors: IMP-1 metallo-beta-lactamase inhibitors | purified IMP-1, nitrocefin hydrolysis, epi-absorbance fluorescence | AID 1856 | 1,300 tested, under 10 active | inhibition, % at 5.6 µM | shares compounds with VIM-2 inhibitor;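 also: 0% = enzyme with vehicle and 100% = vehicle without enzyme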
# VIM-2 FRET ctr: counter-screen for VIM-2 inhibitors: epi-absorbance artifacts via FRET | hit rate 23% among 1,300 | shares compounds with VIM-2 inhibitor | inhibition, % at 5.6 µM | purified VIM-2, CCF2 FRET substrate hydrolysis;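 active = inhibition above the mean of all tested compounds plus 3 SD, cut at about 19% in these data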;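 also: 0% = VIM-2 plus DMSO and 100% = no enzyme wells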
# TEM-1 inh: TEM-1 inhibition, counter-screen for VIM-2 inhibitors; Purified TEM-1, nitrocefin hydrolysis, epi-absorbance fluorescence; shares compounds with VIM-2 inhibitor; hit rate 3% among 1,300; inhibition, % at 5.6 µM;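 active = inhibition above that campaign's mean inhibition plus 3 SD, cut at about 0.46% in these data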;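 also: 0% = TEM-1 with DMSO and 100% = TEM-1 with 100 µM potassium clavulanate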
# Target sequence (P62593 whole entry, looked up): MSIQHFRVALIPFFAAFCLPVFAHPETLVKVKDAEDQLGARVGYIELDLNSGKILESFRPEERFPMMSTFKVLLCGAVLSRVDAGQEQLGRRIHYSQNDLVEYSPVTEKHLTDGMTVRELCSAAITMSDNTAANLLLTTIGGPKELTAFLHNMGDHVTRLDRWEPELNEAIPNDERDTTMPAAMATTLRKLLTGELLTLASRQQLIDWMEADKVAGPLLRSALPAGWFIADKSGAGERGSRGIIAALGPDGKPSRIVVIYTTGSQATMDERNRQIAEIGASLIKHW
# VIM-2 inh conf: confirmation of P. aeruginosa VIM-2 metallo-beta-lactamase inhibitors; purified VIM-2, nitrocefin hydrolysis, epi-absorbance; inhibition, % at 5.6 µM; hit rate 96% among 1,300; shares compounds with VIM-2 inhibitor;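 active = inhibition of the VIM-2 beta-lactamase enzyme above about 11% from the earlier first-round screen, limit read from the data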;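 also: 0% = VIM-2 with DMSO and 100% = buffer wells without enzyme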
# Starred values were filed as active, the others as inactive; i = inactive; u = inconclusive; x = no result given. The list is not random: actives were taken first. Their share in the collection is about 2.2%. Unless noted, no rule for the calls is given here.
SMILES,MLLE-PAM2 inh,IMP-1 inh-1,PABP polyA inh,eIF4H inh,VIM-2 inhibitor,IMP-1 inh-2,VIM-2 FRET ctr,TEM-1 inh,VIM-2 inh conf
Cn1c2ccccc2c(=O)c2ccc(F)cc21,3.0,-4.5,i,-6.3,13.0*,-2.4,-22.5,-9.5,23.6*
NC(=O)c1cc(S(=O)(=O)NCc2cccc(Br)c2)cs1,8.8,-0.4,i,-2.0,-1.9,x,x,x,x
O=C(CCNC(=O)c1ccc(Cl)cc1)Nc1ccccc1N1CCCCC1,-14.9,x,x,x,x,x,x,x,x
C#CCOCCOCCOCCNc1nc(N2CCN(C(=O)[C@H]([C@@H](C)CC)n3cc([C@@H](N)CO)nn3)CC2)nc(N2CCN(C(=O)[C@H]([C@@H](C)CC)n3cc([C@@H](N)CO)nn3)CC2)n1,x,x,i,-1.4,x,x,x,x,x
CNC(=O)CSc1nnc(NC(=O)C2CC(=O)N(c3ccccc3OC)C2)s1 (stereo not drawn),0.9,-2.8,i,-2.2,32.8*,-3.6,-0.5,-4.0,-0.5
S=c1[nH]nc(-c2ccc(Cl)cc2Cl)n1-c1ccccc1,3.4,-6.0,i,5.4,0.9,x,x,x,x
CSc1nnc(-c2cc3c(-c4ccccc4)nn(C)c3s2)n1C,-36.9,-1.8,i,-2.3,18.9*,-2.8,0.3,-5.3,26.4*
CS(=O)(=O)N1N=C(c2ccco2)CC1c1ccccc1 (stereo not drawn),2.8,-4.1,i,-1.2,-2.9,x,x,x,x
O=C(CSc1nnc(NC(=O)c2cccc(F)c2)s1)NCC1CCCO1 (stereo not drawn),-15.2,-0.5,i,-8.3,16.6*,-2.5,25.8*,-4.7,14.8*
CCCOc1ccc(/C=C2\SC(=S)N(CC3CCCO3)C2=O)cc1 (stereo not drawn),8.5,-5.0,i,1.2,-4.3,x,x,x,x
Cc1nc2ccc(NC(=O)N3CCSCC3)cc2nc1C,7.2,-3.6,i,-7.7,16.2*,-2.8,3.4,-6.2,4.4
Cc1ccc2c(c1)C(c1ccncc1)=NNC(c1ccc(C(C)C)cc1)=N2,x,-1.4,i,0.3,-0.2,x,x,x,x
COc1cc(OC)c2nc(C)c3c(c2c1)N(c1ccc(O)cc1)CC3,-2.2,-1.4,i,-4.6,56.5*,-4.2,-30.9,-5.8,68.9*
Cc1ccc(-c2nn3c(C)nnc3c3ccccc23)cc1S(=O)(=O)NC(C)(C)CO,4.8,-1.4,i,-5.0,21.8*,-4.8,1.9,-5.7,37.5*
COc1ccc(CN(C)C(=O)c2sccc2-c2ccccc2)c(OC)c1,3.8,-2.5,i,-7.2,-0.9,x,x,x,x
CC(Oc1ccc2c(c1)c1ccnc3c4ccccc4c(=O)n2c13)C(=O)NCCN1CCOCC1 (stereo not drawn),34.1,-1.8,i,-0.5,26.8*,-2.4,-7.7,-7.6,36.5*
Clc1ccc2c(N/N=C/c3ccc(Br)cc3)ccnc2c1,-64.4,-3.1,i,4.9,-2.0,x,x,x,x
Cc1ccc(-c2nn3c(C)nnc3c3ccccc23)cc1S(=O)(=O)N1CCN(CCO)CC1,-15.6,-3.3,i,-3.2,61.0*,-2.3,-3.2,-2.2,72.8*
CC1c2nc3ccccc3n2C(CC(=O)NC2CC2)C(=O)N1Cc1ccccc1 (stereo not drawn),-9.5,-2.8,u,-1.1,-5.3,x,x,x,x
CC1=C(C(=O)Nc2ccccc2)C(c2ccco2)C(C#N)=C(SCC(=O)OC(C)C)N1 (stereo not drawn),16.3,-4.2,i,5.2,-1.8,x,x,x,x
NS(=O)(=O)c1ccc(NC(=O)CSc2ccccn2)cc1,2.7,2.7,i,-6.5,-2.1,x,x,x,x
COc1ccc2c(c1OC)c(=O)n1c3ccc(OC(C)C(=O)NCCN4CCOCC4)cc3c3ccnc2c31 (stereo not drawn),8.2,-0.4,i,-2.5,17.7*,-0.8,-5.5,-8.7,25.8*
O=C(CCC(=O)c1cccs1)Nc1ccc(F)c(F)c1F,-11.7,-0.9,i,7.7,1.2,x,x,x,x
O=C(Sc1cccc2cccnc12)c1ccc(F)cc1,x,-2.6,i,-6.1,-5.5,x,x,x,x
O=C(O)c1ccc2c(=O)n3c(nc2c1)/C(=C/c1ccc(Cl)cc1Cl)CC3,3.0,-4.7,i,-3.3,-3.3,x,x,x,x
COC(=O)c1c(NC(=O)c2cccc(N3C(=O)CCC3=O)c2)sc2c1CCN(C(C)=O)C2,9.2,-2.5,i,6.3,24.0*,-3.7,-2.0,-6.7,39.4*
